According to ChEMBL document CHEMBL3860061, “A Novel Parkinson's Disease Drug Candidate with Potent Anti-neuroinflammatory Effects through the Src Signaling Pathway” (J Med Chem, 2016):
Calls of active or inactive are those of the source. No cut-off for these calls is given here.

How the values were obtained:
[1] = target: Voltage-gated inwardly rectifying potassium channel KCNH2 (Homo sapiens, UniProt Q12809); test: Inhibition of human ERG by whole cell voltage clamp assay
Summary of the method: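 Whole-cell voltage clamp. Internal solution: KCl 130 mM, MgCl2 1 mM, EGTA 5 mM, ATP-Mg 5 mM, HEPES 10 mM, pH 7.2. Bath: NaCl 137, CaCl2 1.8, KCl 4, MgCl2 1, glucose 5, HEPES 10 mM, pH 7.4. From a holding potential of −70 mV, 2-s steps to 50 mV in 10 mV increments every 15 s; tail current recorded on a 2-s step from +50 to −40 mV.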

[2] = tested on: Mus musculus; test: Increase in dopamine level in striatum of MPTP/probenecid-induced chronic C57/BL mouse Parkinson's disease model at 10 to 20 mg/kg dosed once daily for 7 weeks post 10 doses of MPTP/probenecid for 5 weeks measured after last MPTP/probenecid dose by HPLC analysis; type: functional, organism-based
Summary of the method: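 Chronic model: 10 doses of MPTP·HCl (25 mg/kg s.c.) with probenecid (250 mg/kg i.p.) over 5 weeks. Rotarod-impaired mice then dosed with agent (5–20 mg/kg) or L-DOPA 20 mg/kg daily for 7 weeks. Striatum extracted in 0.6 N perchloric acid with phosphate/citrate/EDTA buffer; dopamine by HPLC, n = 8.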

[3] = tested on: Mus musculus; test: Antineuro-inflammatrory activity in MPTP/probenecid-induced chronic C57/BL mouse Parkinson's disease model assessed as decrease in TNF-alpha level in midbrain at 10 to 20 mg/kg dosed once daily for 7 weeks post 10 doses of MPTP/probenecid for 5 weeks measured after last MPTP/probenecid dose by ELISA; type: functional, organism-based
Summary of the method: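 Male C57/BL mice (22–25 g) received 10 doses of MPTP hydrochloride (25 mg/kg in saline, s.c.) plus probenecid (250 mg/kg in DMSO, i.p.) over 5 weeks. Only mice failing the rotarod afterwards were randomised to agent (5, 10, 20 mg/kg) or L-DOPA 20 mg/kg in 0.5% CMC-Na, once daily for 7 weeks. Midbrain lysate in non-denaturing buffer with protease inhibitor; IL-1β or TNF-α by ELISA, n = 6.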

[4] = tested on: Mus musculus; test: Neuroprotective activity in alpha-syn A53T transgenic B6C3H mouse assessed as improvement in motor behavior at 5 to 20 mg/kg dosed once daily for 12 consecutive weeks by rotarod test; type: functional, organism-based
Summary of the method: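 Male B6;C3H mice overexpressing mutant alpha-syn (A53T), housed on a 12-h light/dark cycle at 24 °C and 60% humidity, were acclimatised for 1 week. Daily dosing ran 12 consecutive weeks from 4 months of age. Wild-type mice received 0.5% CMC-Na, and L-DOPA 20 mg/kg was the reference. Rotarod ran at 14 rpm for up to 120 s, recording latency to first fall. Each mouse had three trials with 1 h rest between them. n = 15; mean ± SD.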

[5] = tested on: Mus musculus; test: Antineuro-inflammatrory activity in alpha-syn A53T transgenic B6C3H mouse assessed as decrease in IL-1beta level in midbrain at 10 to 20 mg/kg dosed once daily for 12 consecutive weeks by ELISA; type: functional, organism-based
Summary of the method: (§1)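 Male B6;C3H mice expressing mutant α-syn (A53T), from 4 months old, given agent (5, 10, 20 mg/kg) or L-DOPA 20 mg/kg in 0.5% CMC-Na once daily for 12 weeks. Wild-type controls received vehicle. Midbrain homogenised in non-denaturing lysis buffer with protease inhibitor; IL-1β or TNF-α measured by ELISA, n = 6, mean ± SD.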

[6] = tested on: Mus musculus; test: Antineuro-inflammatrory activity in alpha-syn A53T transgenic B6C3H mouse assessed as decrease in TNF-alpha level in midbrain at 10 to 20 mg/kg dosed once daily for 12 consecutive weeks by ELISA; type: functional, organism-based; summary of the method: as §1
[7] = tested on: Mus musculus; test: In vivo inhibition of Src in MPTP/probenecid-induced chronic C57/BL mouse Parkinson's disease model assessed as effect on PTEN expression level in midbrain at 5 to 20 mg/kg dosed once daily for 7 weeks post 10 doses of MPTP/probenecid for 5 weeks by iTRAQ-labelled 2D-LC/MS/MS analysis; type: functional, organism-based
[8] = tested on: Mus musculus; test: Effect on ROCK1 protein expression level in midbrain of MPTP/probenecid-induced chronic C57/BL mouse Parkinson's disease model at 5 to 20 mg/kg dosed once daily for 7 weeks post 10 doses of MPTP/probenecid for 5 weeks by iTRAQ-labelled 2D-LC/MS/MS analysis; type: functional, organism-based
[9] = tested on: Mus musculus; test: Effect on Src protein expression level in midbrain of MPTP/probenecid-induced chronic C57/BL mouse Parkinson's disease model at 5 to 20 mg/kg dosed once daily for 7 weeks post 10 doses of MPTP/probenecid for 5 weeks by iTRAQ-labelled 2D-LC/MS/MS analysis; type: functional, organism-based
[10] = target: Proto-oncogene tyrosine-protein kinase Src (Rattus norvegicus) (UniProt Q9WUD9); test: Inhibition of LPS-induced Src phosphorylation at Tyr-416 residue in Sprague-Dawley rat primary microglia cells at 10 uM preincubated for 1 hr followed by LPS stimulation measured after 3 hrs by Western blot analysis
Summary of the method: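 Primary microglia from 1-day-old Sprague-Dawley rat brains, grown to confluence 12–14 days, shaken off astroglia (>98% pure). Agent at 10 µM added 1 h before LPS 100 ng/mL. Phosphorylated Src, Akt and PTEN measured 3 h later by Western blot, n = 4.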

[11] = tested on: Mus musculus; test: Nephrotoxicity in ICR mouse at 250 to 1000 mg/kg administered through oral gavage for 14 consecutive days; type: toxicity, organism-based; settings: in vivo
Summary of the method: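 Mice dosed by oral gavage at 250, 500 and 1000 mg/kg for 14 consecutive days. General condition monitored throughout; liver and kidney clinical chemistry assessed.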

[12] = tested on: Mus musculus; test: In vivo inhibition of Src in MPTP/probenecid-induced chronic C57/BL mouse Parkinson's disease model assessed as effect on Akt expression level in midbrain at 5 to 20 mg/kg […] once in a day for 7 weeks post 10 doses of MPTP for 5 weeks by Western blot analysis; type: functional, organism-based
[13] = tested on: Mus musculus; test: In vivo inhibition of Src in MPTP/probenecid-induced chronic C57/BL mouse Parkinson's disease model assessed as effect on NOS1 expression level in midbrain at 5 to 20 mg/kg co-administered with L-DOPA once in a day for 7 weeks post 10 doses of MPTP for 5 weeks by Western blot analysis; type: functional, organism-based
[14] = tested on: Mus musculus; test: Effect on Src protein expression level in midbrain of MPTP/probenecid-induced chronic C57/BL mouse Parkinson's disease model at 5 to 20 mg/kg dosed once daily for 7 weeks post 10 doses of MPTP/probenecid for 5 weeks by Western blot analysis; type: functional, organism-based
[15] = target: Proto-oncogene tyrosine-protein kinase Src (Rattus norvegicus) (UniProt Q9WUD9); test: Inhibition of Src in Sprague-Dawley rat primary mixed mesecephalic neuron/glial cells assessed as suppression of LPS-induced microglia activation by measuring Iba-1 expression at 10 uM preincubated for 1 hr followed by LPS challenge measured after 24 hrs

Proto-oncogene tyrosine-protein kinase Src (Rattus norvegicus), sequence (Q9WUD9 2-536 limits assumed): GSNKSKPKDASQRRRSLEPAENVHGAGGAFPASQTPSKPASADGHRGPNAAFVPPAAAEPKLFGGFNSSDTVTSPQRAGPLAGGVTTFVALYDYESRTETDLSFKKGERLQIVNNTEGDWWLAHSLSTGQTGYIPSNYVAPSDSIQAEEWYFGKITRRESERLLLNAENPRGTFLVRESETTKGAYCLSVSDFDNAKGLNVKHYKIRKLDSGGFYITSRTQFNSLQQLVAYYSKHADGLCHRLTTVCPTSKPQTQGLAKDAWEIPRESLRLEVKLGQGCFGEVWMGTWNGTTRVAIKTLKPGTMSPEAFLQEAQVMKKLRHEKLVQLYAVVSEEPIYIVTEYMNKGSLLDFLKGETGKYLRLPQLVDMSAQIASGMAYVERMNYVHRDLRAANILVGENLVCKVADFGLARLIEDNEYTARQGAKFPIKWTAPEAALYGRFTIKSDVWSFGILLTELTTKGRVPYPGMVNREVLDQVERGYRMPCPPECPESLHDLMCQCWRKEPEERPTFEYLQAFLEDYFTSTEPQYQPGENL
Voltage-gated inwardly rectifying potassium channel KCNH2, sequence (Q12809 whole entry): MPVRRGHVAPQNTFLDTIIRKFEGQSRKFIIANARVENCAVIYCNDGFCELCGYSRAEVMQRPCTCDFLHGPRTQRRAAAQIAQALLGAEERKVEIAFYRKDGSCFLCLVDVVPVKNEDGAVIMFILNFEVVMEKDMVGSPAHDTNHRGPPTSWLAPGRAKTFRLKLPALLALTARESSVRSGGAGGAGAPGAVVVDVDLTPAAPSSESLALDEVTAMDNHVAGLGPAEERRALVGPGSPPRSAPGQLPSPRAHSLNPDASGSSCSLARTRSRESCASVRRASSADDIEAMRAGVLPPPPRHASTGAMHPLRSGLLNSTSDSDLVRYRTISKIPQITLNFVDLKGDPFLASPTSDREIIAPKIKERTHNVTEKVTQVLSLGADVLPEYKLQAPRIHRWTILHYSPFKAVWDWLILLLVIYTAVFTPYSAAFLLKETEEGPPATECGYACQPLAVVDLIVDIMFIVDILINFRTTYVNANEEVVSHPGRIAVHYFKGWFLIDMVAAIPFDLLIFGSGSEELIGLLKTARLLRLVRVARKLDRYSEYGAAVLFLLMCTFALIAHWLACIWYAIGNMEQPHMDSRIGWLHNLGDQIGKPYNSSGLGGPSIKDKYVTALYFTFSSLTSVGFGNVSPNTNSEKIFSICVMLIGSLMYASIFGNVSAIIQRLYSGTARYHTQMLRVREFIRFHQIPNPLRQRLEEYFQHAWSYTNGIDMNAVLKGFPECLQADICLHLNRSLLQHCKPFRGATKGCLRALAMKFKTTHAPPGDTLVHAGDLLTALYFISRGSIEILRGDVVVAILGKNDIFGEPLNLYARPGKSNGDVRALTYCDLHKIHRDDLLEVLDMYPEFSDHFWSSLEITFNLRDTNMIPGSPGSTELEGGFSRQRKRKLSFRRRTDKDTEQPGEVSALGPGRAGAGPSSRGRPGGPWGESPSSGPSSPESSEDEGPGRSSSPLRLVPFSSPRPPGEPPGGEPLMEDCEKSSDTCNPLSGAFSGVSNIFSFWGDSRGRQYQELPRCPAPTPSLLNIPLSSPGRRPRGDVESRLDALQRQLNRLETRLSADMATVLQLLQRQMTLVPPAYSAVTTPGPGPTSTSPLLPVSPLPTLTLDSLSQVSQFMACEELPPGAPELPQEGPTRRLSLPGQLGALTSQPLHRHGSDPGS

With `COc1cc(OC)c(CN[C@@H](CO)C(=O)O)c(OC)c1` the “inhibition (INH)” value [1] was “Active”, the Activity [2] was “Active” and the Activity [3] was “Active”. For the same compound, the Activity [4] was “Active”, the Activity [5] was “Active” and the Activity [6] was “Active”. For the same compound, the inhibition [7] was “Active”, the Activity [8] was “Active” and the Activity [9] was “Active”. The inhibition [10] was “Active”, the Activity [11] was “Non-Toxic” and the inhibition [12] was “Active”. For the same compound, the inhibition [13] was “Active”, the Activity [14] was “Active” and the inhibition [15] was “Active”.
